Results on 24 molecules are retold here after ChEMBL document CHEMBL4765269, “Design, synthesis and evaluation of phenylthiazole and phenylthiophene pyrimidindiamine derivatives targeting the bacterial membrane” (Eur J Med Chem, 2020).

Structures are written as SMILES. Values after ≈ are worked out from the molar mass of the structure shown. Active and inactive are the calls of the source. No cut-off for these calls is given here. Where a SMILES comes first, the peptide text is derived from it. Bridges are numbered along the chain shown (N, C = ends). [ ]: non-standard residue; d: D form. The star is where a group is joined. X1 = CC[C@H](C)CCCCC(=O)*; Dab = NCC[C@H](N)C(=O)O Bounds are passed on as bounds.

Data set [1] deals with Escherichia coli. Put plainly: Antibacterial activity against Escherichia coli ATCC 25922 assessed as inhibition of growth measured after 24 hrs by CLSI based broth microdilution method. It is filed as functional. On the technique in general: In broth dilution the organism is exposed to a series of concentrations in liquid medium.
Data set [2] deals with Staphylococcus aureus. Put plainly: Antibacterial activity against Staphylococcus aureus ATCC 29213 assessed as inhibition of growth measured after 24 hrs by CLSI based broth microdilution method. In kind it is functional.
For data set [3], the system named is Cell membrane. Put plainly: Induction of cell membrane damage in Escherichia coli ATCC 25922 assessed as fluorescence emission at MIC after 1 hr by propidium iodide staining based transmission electron microscopy (reference value: 4.34%). It is filed as functional, subcellular. As to conditions: in the assay text read “flow cytometry” for “transmission electron microscopy”. Summed up: (§1)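 Log-phase bacteria diluted in PBS to about 10^9 CFU/mL and exposed to 1× MIC compound at 37 °C for 1 h. Cells were washed and stained with 60 µM propidium iodide in the dark for 15 min, then read at once by flow cytometry. The percentage of PI-stained cells was reported against an untreated control.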

The nature of data set [4]: Toxicity in rabbit red blood cells assessed as hemolysis at 3 to 22.5 ug/ml incubated for 1 hr relative to control. It is filed as cell-based, Oryctolagus cuniculus, Erythrocyte. As to conditions: at 3 to 22.5 µg/mL, dose 3-22.5 µg/ml, read-out: Activity. Summed up:
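Washed rabbit erythrocytes at 2% in PBS were mixed with compound at final 3 to 22.5 µg/mL for 1 h at room temperature. After centrifugation at 1500 rpm for 10 min, supernatant absorbance was read at 450 nm. Hemolysis % = (A − A_PBS)/(A_Triton − A_PBS) × 100, with 0.5% Triton X-100 as the positive control. Run in triplicate.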

Data set [5] concerns Escherichia coli. As to the kind of experiment: Antibacterial activity against Escherichia coli ATCC 25922 assessed as bacterial growth inhibition at 0.5 times of MIC concentration measured at logarithmic phase 6 th hr of bacterial cycle. In kind it is functional, organism-based. Particulars: time 24.0 hrs. In a few lines: (§2)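 Bacteria grown in Mueller Hinton broth with compound at several MIC multiples, shaken at 220 rpm and 37 °C for 24 h. Growth was recorded every 2 h over the 24 h. The solvent control was 1% DMSO under the same conditions.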

Data set [6] relates to Staphylococcus aureus. As to the kind of experiment: Antibacterial activity against Staphylococcus aureus ATCC 29213 assessed as bacterial growth inhibition at 0.5 times of MIC concentration measured at logarithmic phase 6 th hr of bacterial cycle. In kind it is functional, organism-based. As to conditions: time 24.0 hrs. Summed up: as §2
In data set [7] the test system is Escherichia coli. Put plainly: Induction of morphological changes in Escherichia coli ATCC 25922 assessed as deformed, pitted and shriveled surface at MIC incubated for 12 hrs by scanning electron microscopy. In kind it is functional, organism-based. In a few lines: (§3)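 Cells treated with 1× MIC compound or PBS, then washed three times in PBS. Pellets were fixed in 2.5% glutaraldehyde for 2 h, dehydrated through an ethanol series, critical-point dried and gold-coated. Imaging was by SEM at 3 kV.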

Data set [8] has as its system Staphylococcus aureus. As to the kind of experiment: Induction of morphological changes in Staphylococcus aureus ATCC 29213 assessed as deformed, pitted and shriveled surface at MIC incubated for 12 hrs by scanning electron microscopy. It is filed as functional, organism-based. In a few lines:
as §3

Data set [9] relates to Escherichia coli. As to the kind of experiment: Induction of morphological changes in Escherichia coli ATCC 25922 assessed as damaged cells at MIC incubated for 12 hrs by Transmission electron microscopy. It is filed as functional, organism-based. Summed up: (§4)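 Cells treated with 1× MIC compound or PBS, then washed three times in PBS. Pellets were fixed in 2.5% glutaraldehyde and then 1% osmium tetroxide, 2 h each, and examined by TEM.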

In data set [10] the test system is Staphylococcus aureus. Put plainly: Induction of morphological changes in Staphylococcus aureus ATCC 29213 assessed as damaged cells at MIC incubated for 12 hrs by Transmission electron microscopy. It is filed as functional, organism-based. Summed up: as §4
The test system of data set [11] is Cell membrane. Put plainly: Induction of membrane disruption in Escherichia coli ATCC 25922 at 1 to 4 x MIC measured within 20 min by Ethidium bromide based fluorescence assay. It is filed as functional, subcellular. In a few lines: (§5)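 Log-phase cells washed and resuspended in PBS at about 10^8 CFU/mL. Ethidium bromide ([…], stated as final) and compound at various concentrations were added. Fluorescence (ex 540, em 590 nm) was read every 20 min for 80 min against a solvent control.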

The subject of data set [12] is Cell membrane. Put plainly: Induction of membrane disruption in Staphylococcus aureus ATCC 29213 at 1 to 4 x MIC measured within 20 min by Ethidium bromide based fluorescence assay. In kind it is functional, subcellular. Summed up: as §5
The subject of data set [13] is Cell membrane. Put plainly: Induction of cell membrane damage in Staphylococcus aureus ATCC 29213 assessed as fluorescence emission at MIC after 1 hr by propidium iodide staining based transmission electron microscopy (Rvb= 1.53%). It is filed as functional, subcellular. As to conditions: in the assay text read “flow cytometry” for “transmission electron microscopy”. Summed up:
as §1
A general note: A flow cytometer gives signals particle by particle.

The subject of data set [14] is Cell membrane. As to the kind of experiment: Induction of membrane depolarization in Escherichia coli ATCC 25922 assessed as increased the fluorescence intensity at 1 to 2 times of MIC incubated for 80 min by [DiSC3(5)] probe based fluorescence assay. In kind it is functional, subcellular. In a few lines: (§6)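 Log-phase cells at 10^7 CFU/mL in PBS with 0.4 µM DiSC3(5) and 0.1 M KCl, kept in the dark. […] Fluorescence (ex 622, em 670 nm) was recorded continuously for 80 min.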

Data set [15] concerns Cell membrane. Put plainly: Induction of membrane depolarization in Staphylococcus aureus ATCC 29213 assessed as increased the fluorescence intensity at 1 to 2 times of MIC incubated for 80 min by [DiSC3(5)] probe based fluorescence assay. In kind it is functional, subcellular. Summed up:
as §6

Data set [16] deals with Staphylococcus aureus. Put plainly: Antibacterial activity against Staphylococcus aureus ATCC 29213 infected in mouse C57BL/6 bacterimia model assessed as reduction in number of viable pathogens in peritoneal cavity at 12 mg/kg, ip treated 1 hr after infection measured after 24 hrs. In kind it is functional, organism-based. Summed up: (§7)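 Male C57BL/6 mice (20 ± 2 g, 7 per group) got an ip injection of 200 µL mid-log S. aureus in sterile saline (about 10^9 CFU per 20 g). Compound was given ip 1 h later. Controls were 0.9% saline and polymyxin B 12 mg/kg. After 24 h, peritoneal lavage (2 mL PBS) was serially diluted 10-fold onto TSA and incubated 18-24 h at 37 °C. CFU were counted.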

The test system of data set [17] is Staphylococcus aureus. Put plainly: Antibacterial activity against Staphylococcus aureus ATCC 29213 infected in mouse C57BL/6 bacterimia model assessed as reduction in number of viable pathogens in peritoneal cavity at 24 mg/kg, ip treated 1 hr after infection measured after 24 hrs. In kind it is functional, organism-based. Summed up:
as §7

For data set [18], the system named is Escherichia coli. Put plainly: Antibacterial activity against Escherichia coli ATCC 25922 assessed as bacterial growth inhibition at 1 to 2 times of MIC concentration measured at logarithmic phase 6 th hr of bacterial cycle. In kind it is functional. Particulars: time 6 hrs. Summed up:
as §2

For data set [19], the system named is Staphylococcus aureus. Put plainly: Antibacterial activity against Staphylococcus aureus ATCC 29213 assessed as bacterial growth inhibition at 1 to 2 times of MIC concentration measured at logarithmic phase 6 th hr of bacterial cycle. It is filed as functional. Particulars: time 6 hrs. Summed up: as §2

As for `c1ccc(-c2ccc(CNc3ccnc(N4CCNCC4)n3)s2)cc1`, the MIC in [1] and in [2] was greater than 32 µg/mL throughout.
Consider `COc1ccc(-c2ccc(CNc3ccnc(NCC(C)C)n3)s2)cc1`, for which the MIC in data set [1] and in data set [2] was 4 µg/mL (≈ 10.9 µM) each time.
Consider `CCCCNc1nccc(NCc2ccc(-c3ccccc3)s2)n1`, for which the minimal inhibitory concentration (MIC) (commonly the lowest concentration found to suppress growth) is greater than 32 µg/mL in data set [1] and 4 µg/mL (≈ 11.8 µM) in [2].
With `CC(C)CN(CC(C)C)c1nccc(NCc2ccc(-c3ccccc3)s2)n1`, the MIC in data set [1] and in [2] was greater than 32 µg/mL each time.
In the case of `CC(C)CNc1nccc(NCc2ccc(-c3ccccc3Br)s2)n1`, the MIC in data set [1] is 4 µg/mL (≈ 9.58 µM); in data set [2], 8 µg/mL (≈ 19.2 µM).
For `CCCCN(CCCC)c1nccc(NCc2ccc(-c3ccccc3)s2)n1`, the MIC in data set [1] and in data set [2] was greater than 32 µg/mL throughout.
On to `CC(C)CNc1nccc(NCc2ccc(-c3ccc(Br)cc3)s2)n1`, for which the values for the minimal inhibitory concentration (MIC) in data set [1] and in data set [2] were 2 µg/mL (≈ 4.79 µM) and 4 µg/mL (≈ 9.58 µM), respectively.
For `CCNc1nccc(NCc2ccc(-c3ccccc3)s2)n1`, the figures for the MIC in data set [1] and in data set [2] were 16 µg/mL (≈ 51.5 µM) and greater than 32 µg/mL, respectively.
As to `CC(C)CNc1nccc(NCc2ccc(-c3ccc(F)cc3)s2)n1`, the MIC in data set [1] was greater than 32 µg/mL; in data set [2], 8 µg/mL (≈ 22.4 µM).
On the same counts, the results for `CCCN(CCC)c1nccc(NCc2ccc(-c3ccccc3)s2)n1` are 8 µg/mL (≈ 21.8 µM) and greater than 32 µg/mL.
For `CC(C)CNc1nccc(NCc2ccc(-c3ccc(C(C)(C)C)cc3)s2)n1`, the MIC in data set [1] stood at 2 µg/mL (≈ 5.07 µM); in data set [2], 8 µg/mL (≈ 20.3 µM).
As to `CC(C)Nc1nccc(NCc2ccc(-c3ccccc3)s2)n1`, the MIC in data set [1] and in data set [2] was greater than 32 µg/mL in each case.
`CCCNc1nccc(NCc2ccc(-c3ccccc3)s2)n1`: the results for the MIC in data set [1] and in data set [2] were 8 µg/mL (≈ 24.7 µM) and 16 µg/mL (≈ 49.3 µM), respectively.
In the case of `CC(C)CNc1nccc(NCc2ccc(-c3ccc(OCc4ccccc4)cc3)s2)n1`, the MIC in data set [1] and in data set [2] was 8 µg/mL (≈ 18 µM) throughout.
`Clc1nccc(NCc2csc(-c3ccccc3)n2)n1`: the minimum inhibitory concentration (MIC) in [1] and in data set [2] was greater than 32 µg/mL each time.
As to `CN[C@H](CC(C)C)C(=O)N[C@H]1C(=O)N[C@@H](CC(N)=O)C(=O)N[C@H]2C(=O)N[C@H]3C(=O)N[C@H](C(=O)N[C@H](C(=O)O)c4cc(O)cc(O)c4-c4cc3ccc4O)[C@H](O)c3ccc(c(Cl)c3)Oc3cc2cc(c3O[C@@H]2O[C@H](CO)[C@@H](O)[C@H](O)[C@H]2O[C@H]2C[C@](C)(N)[C@H](O)[C@H](C)O2)Oc2ccc(cc2Cl)[C@H]1O` [VANCOMYCIN], the minimal inhibitory concentration (MIC) in data set [1] is 1 µg/mL (≈ 0.69 µM).
For `c1ccc(-c2ccc(CNc3ccnc(N4CCOCC4)n3)s2)cc1`, the minimum inhibitory concentration (MIC) in data set [1] and in data set [2] was greater than 32 µg/mL each time.
For the molecule `c1ccc(-c2ccc(CNc3ccnc(N4CCCC4)n3)s2)cc1`, the MIC in data set [1] and in [2] was 8 µg/mL (≈ 23.8 µM) throughout.
Take `CC(C)CNc1nccc(NCc2ccc(-c3cccc(Br)c3)s2)n1`: the Activity worked out at 77.2% in data set [3] and 58.5% in data set [13]. The MIC in data set [1] is 2 µg/mL (≈ 4.79 µM); in data set [2], 3 µg/mL (≈ 7.19 µM). For the same molecule, in data set [4], the hemolysis at 1 h is less than 20%. Also, the result in data set [5], in data set [6], in data set [7], in data set [8], in [9] and in data set [10] was Active. Further, the outcome in data set [11], in [12], in data set [14], in data set [15], in [16] and in data set [17] was Active. Moreover, the “inhibition (INH)” value in data set [18] and in [19] was 100% in each case.
As to `CC[C@H](C)CCCCC(=O)N[C@@H](CCN)C(=O)N[C@H](C(=O)N[C@@H](CCN)C(=O)N[C@H]1CCNC(=O)[C@H]([C@@H](C)O)NC(=O)[C@H](CCN)NC(=O)[C@H](CCN)NC(=O)[C@H](CC(C)C)NC(=O)[C@@H](Cc2ccccc2)NC(=O)[C@H](CCN)NC1=O)[C@@H](C)O` (X1-[Dab]T[Dab][Dab][Dab][dF]L[Dab][Dab]T; lactam 4-C), the MIC in data set [1] turned out to be 32 µg/mL (≈ 26.6 µM); in data set [2] it was 512 µg/mL (≈ 425 µM).
Consider `CC(C)CNc1nccc(NCc2ccc(-c3ccccc3)s2)n1`, for which the minimum inhibitory concentration (MIC) in [1] and in data set [2] was 8 µg/mL (≈ 23.6 µM) each time.
Regarding `O=C(N[C@H](CO)[C@H](O)c1ccc([N+](=O)[O-])cc1)C(Cl)Cl` [CHLORAMPHENICOL], the minimum inhibitory concentration (MIC) in data set [1] and in data set [2] was 8 µg/mL (≈ 24.8 µM) each time.
Take `CC(C)CNc1nccc(NCc2ccc(-c3ccc(Cl)cc3)s2)n1`: the minimum inhibitory concentration (MIC) in [1] and in data set [2] was 8 µg/mL (≈ 21.5 µM) in each case.
As to `CC(C)CNc1nccc(NCc2csc(-c3ccccc3)n2)n1`, the minimum inhibitory concentration (MIC) in data set [1] and in data set [2] was greater than 32 µg/mL throughout.
